These results are taken from ChEMBL document CHEMBL1122247, “2-(6-carboxyhexyl)cyclopentanone hexylhydrazone. A potent and time-dependent inhibitor of platelet aggregation” (1983).

Assay [1] can be described thus: Tested for effect of plasma containing platelets (PRP) against arachidonic acid (500 uM) at 100 uM concentration. It is filed as functional, Homo sapiens. The procedure, abridged:
(§1)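 Human platelet-rich plasma was pretreated 1 min with 25–100 μM agent, then challenged with arachidonic acid (500 μM) or U46619 (1 μM). Aggregation was followed turbidimetrically (Born) at 37 °C. Percent inhibition versus vehicle controls was read 3 min after agonist. Results are mean ± SEM from at least three separate blood donors.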

The nature of assay [2]: Tested for effect of plasma containing platelets (PRP) against arachidonic acid (500 uM) at 25 uM concentration. It is filed as functional, Homo sapiens. An outline of the steps: as §1
The nature of assay [3]: Tested for effect of plasma containing platelets (PRP) against arachidonic acid (500 uM) at 50 uM concentration. It is filed as functional, Homo sapiens. The procedure, abridged:
as §1

A short description of assay [4]: Tested for effect of plasma containing platelets (PRP) against U-46,619 (1 uM) at 50 uM concentration. It is filed as functional, Homo sapiens. The procedure, abridged:
as §1

Assay [5] in a line: Tested for effect of plasma containing platelets (PRP) against U-46,619 (1 uM) at 100 uM concentration. It is filed as functional, Homo sapiens. An outline of the steps:
as §1

Assay [6] is described as follows: Tested for effect of plasma containing platelets (PRP) against platelet free plasma at 1 uM concentration. It is filed as functional. To be noted: Homo sapiens. An outline of the steps:
(§2)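 Hydrazone in ethanol was added to platelet-free plasma (100 μM final) and stirred. At 10-min intervals up to 1 h, aliquots were transferred to PRP (1 μM final). Aggregation to 500 μM arachidonic acid was then measured turbidimetrically at 37 °C. Controls had hydrazone added directly to PRP; seven donors.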

The nature of assay [7]: Tested for effect of plasma containing platelets (PRP) against platelet free plasma at 500 uM concentration. It is filed as functional. The conditions noted are these: Homo sapiens. An outline of the steps: as §2
The nature of assay [8]: Tested for effect of plasma containing platelets (PRP) against arachidonic acid at 0.1 uM concentration. It is filed as functional. To be noted: Homo sapiens.
Assay [9] can be described thus: Tested for effect of plasma containing platelets (PRP) against ADP at 100 uM concentration. To be noted: Homo sapiens. It is filed as functional. The procedure, abridged:
(§3)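 In human PRP, 100 μM hydrazone was tested against aggregation induced by U46619 (1–3 μM) or ADP (5 μM). Aggregation was measured by the Born turbidimetric method at 37 °C over 3 min. Reagents were added as 10-μL aliquots per mL of PRP. Percent inhibition is averaged over nine donors.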

Assay [10] is described as follows: Tested for effect of […] against PGH-2 at 100 uM concentration. It is filed as functional. To be noted: Homo sapiens, Plasma.
Assay [11] can be described thus: Tested for effect of plasma containing platelets (PRP) against U-46,619 at 100 uM concentration. It is filed as functional. To be noted: Homo sapiens. An outline of the steps:
as §3

A short description of assay [12]: Tested for effect of plasma containing platelets (PRP) against PGH-2 at 0.6 uM concentration. It is filed as functional. To be noted: Homo sapiens.
The nature of assay [13]: Tested for effect of plasma containing platelets (PRP) against arachidonic acid at 1 uM concentration. It is filed as functional. The conditions noted are these: Homo sapiens.
Assay [14] can be described thus: Time to complete inhibition of arachidonic acid (500 uM)-induced aggregation in platelet-rich plasma (PRP). To be noted: Homo sapiens.
Assay [15] can be described thus: Tested for effect of plasma containing platelets (PRP) against U-46,619 (1 uM) at 25 uM concentration. It is filed as functional, Homo sapiens. The procedure, abridged:
as §1

As for `CCCCCC(=O)N/N=C1\CCCC1CCCCCCC(=O)O` (stereo not drawn), the Inhibition – broadly, how much of the control response was suppressed – in assay [1] came to 98%; in assay [2], 8%; in assay [3], 17%; in assay [4], 6%; in [5], 30%.
As to `CCCCCCN/N=C1\CCCC1CCCCCCC(=O)O` (stereo not drawn), the inhibition (in general, the share of the control response that was lost under treatment) at 1 µM was 29% in [6] and 99% in assay [13]. The compound also showed an inhibition at 500 µM in assay [7] of 100%. Also, testing at 0.1 µM in [8] gave an inhibition of 44%. The inhibition at 100 µM stood at 6% in assay [9], 89% in [10] and 4% in [11]. Moreover, in assay [12], the inhibition at 0.6 µM is 6%. This compound registered a time to complete inhibition at 500 µM in assay [14] of 27 min.
As to `CCCCCCCN[C@H]1CCC[C@@H]1CCCCCCC(=O)O` (relative stereo), the Inhibition is listed as 100% in assay [2], 100% in assay [3], 76% in assay [15] and 98% in assay [4].
